# Data: ChEMBL document CHEMBL3992564, “Design and synthesis of novel, potent and selective hypoxanthine analogs as adenosine A1 receptor antagonists and their biological evaluation” (Bioorg Med Chem, 2017)
# pIC50, pKi: −log10 of the molar value. Calls of active or inactive are those of the source. No cut-off for these calls is given here.
# Target: T1, Adenosine receptor A1 (Homo sapiens, UniProt P30542)
# T1 sequence (P30542 whole entry): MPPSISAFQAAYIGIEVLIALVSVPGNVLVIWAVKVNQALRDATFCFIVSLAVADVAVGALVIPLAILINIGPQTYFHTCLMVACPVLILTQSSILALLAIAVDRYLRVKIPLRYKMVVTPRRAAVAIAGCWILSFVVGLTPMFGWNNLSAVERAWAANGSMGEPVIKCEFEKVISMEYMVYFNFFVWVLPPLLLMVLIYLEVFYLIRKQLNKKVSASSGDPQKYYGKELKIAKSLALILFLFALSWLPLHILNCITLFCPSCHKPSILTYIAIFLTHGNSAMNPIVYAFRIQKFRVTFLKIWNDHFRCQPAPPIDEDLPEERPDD
# Test: Displacement of [3H]DPCPX from human adenosine A1 receptor expressed in HEK293 cell membranes after 90 mins
# Conditions: not given
row,SMILES,pKi
1,CCCn1c(Oc2cccc3[nH]ccc23)nc2nc(C3CCCC3)[nH]c2c1=O,7.13
2,CCCn1c(Oc2cc(C)ccn2)nc2nc(C3CCCC3)[nH]c2c1=O,< 6.00
3,CCCn1c(OC2CCCC2)nc2nc(C3CCCC3)[nH]c2c1=O,7.85
4,CCCn1c(Oc2cccnc2Cl)nc2nc(C3CCCC3)[nH]c2c1=O,8.44
5,CCCn1c(Nc2ccccc2)nc2nc(C3CCCC3)[nH]c2c1=O,< 6.00
6,CCCn1c(Oc2ccc(C)nc2)nc2nc(C3CCCC3)[nH]c2c1=O,6.20
7,CCCn1c(Nc2cccc(F)c2)nc2nc(C3CCCC3)[nH]c2c1=O,5.35
8,CCCn1c(O[C@@H]2CCOC2)nc2nc(C3CCCC3)[nH]c2c1=O,7.30
9,CCCn1c(Oc2cccc(O)c2)nc2nc(C3CCCC3)[nH]c2c1=O,7.98

# Test system: Rattus norvegicus
# Test: Natriuretic activity in Wistar rat at 0.1 mg/kg, po via gavage measured after 4 hrs
# Format: functional, organism-based
# Conditions: not given
# How it was run: (§1)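 Male Wistar rats (250-300 g, n = 6) dosed orally at 5 mL/kg. Vehicles: DMAC 5%/NaOH/saline, or NMP 10%/PEG-400 20%/saline pH 12.0. Rats were then kept singly in metabolic cages without food or water for 4 h. Urine volume, Na+ and K+ were measured with a biochemistry analyser.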
row,SMILES,Activity
1,CCCn1c(=O)c2nc(C34CC5CC(CC3C5)C4)[nH]c2n(CCC)c1=O,Active

# Target: T2, Adenosine receptor A1 (Homo sapiens) (UniProt P30542)
# T2 sequence (whole entry): T1 sequence (P30542 whole entry)
# Test: Antagonist activity at human adenosine A1 receptor expressed in HEK293 cells assessed as reduction in CPA-mediated inhibition of forskolin-stimulated cAMP level at 30 uM preincubated for 15 mins followed by CPA treatment for 15 mins and subsequent addition of forskolin measured after 30 mins by HTRF assay relative to control
# Format: functional, cell-based
# Conditions: not given
# How it was run: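 Overnight HEK-A1 or HEK-A2B cultures were treated with 1 U/mL ADA for 90 min at 37°C. Compound was added for 15 min, then agonist for 15 min (1 nM CPA for A1; 70 nM NECA for A2B) at room temperature in incomplete DMEM with ADA. Rolipram (20 µM) was included for A1 only. cAMP was read by HTRF.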
row,SMILES,inhibition [%]
1,CCCn1c(-c2cccc(C(=O)O)c2)nc2nc(C3CCCC3)[nH]c2c1=O,< 50

# Target: T3, Adenosine receptor A3 (Homo sapiens) (UniProt P0DMS8)
# T3 sequence (whole entry): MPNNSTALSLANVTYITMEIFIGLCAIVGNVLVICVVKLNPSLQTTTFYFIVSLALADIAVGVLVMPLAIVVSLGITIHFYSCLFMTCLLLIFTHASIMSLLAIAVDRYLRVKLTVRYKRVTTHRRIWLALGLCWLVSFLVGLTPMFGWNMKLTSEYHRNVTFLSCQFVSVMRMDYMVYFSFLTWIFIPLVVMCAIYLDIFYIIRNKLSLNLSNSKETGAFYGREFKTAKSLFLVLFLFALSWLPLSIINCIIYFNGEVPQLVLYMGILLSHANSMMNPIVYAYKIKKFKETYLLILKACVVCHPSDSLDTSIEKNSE
# Test: Displacement of [3H]HEMADO from human adenosine A3 receptor expressed in HEK293 cell membranes at 1 uM after 90 mins relative to control
# Conditions: not given
# How it was run: (§2)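 Membranes from HEK-293 cells stably transfected with human receptor, pre-treated with adenosine deaminase. Radioligands: 1 nM [3H]DPCPX (A1), 1 nM [3H]ZM241385 (A2A), 1.6 nM [3H]MRS-1754 (A2B), 2 nM [3H]HEMADO (A3). Buffers: Tris pH 7.4 (A1, A2A, A3) or pH 6.5 (A2B), with ADA. Incubated 90 min at room temperature, then filtered. Nonspecific binding defined with 100 µM NECA. Ki from 8 concentrations run in triplicate.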
row,SMILES,inhibition [%]
1,CCCn1c(-c2cccc(C(F)(F)F)c2)nc2nc(C3CCCC3)[nH]c2c1=O,0
2,CCCn1c(-c2ccc(C(F)(F)F)cc2)nc2nc(C3CCCC3)[nH]c2c1=O,5
3,CCCn1c(NCC(=O)O)nc2nc(C3CCCC3)[nH]c2c1=O,0
4,CCCn1c(OC2CCCC2)nc2nc(C3CCCC3)[nH]c2c1=O,79
5,CCCn1c(Oc2cccc(O)c2)nc2nc(C3CCCC3)[nH]c2c1=O,69
6,CCCn1c(NCCO)nc2nc(C3CCCC3)[nH]c2c1=O,0

# Target: T4, Adenosine receptor A3 (Homo sapiens, UniProt P0DMS8)
# T4 sequence (P0DMS8 whole entry): T3 sequence (whole entry)
# Test: Displacement of [3H]HEMADO from human adenosine A3 receptor expressed in HEK293 cell membranes after 90 mins
# Conditions: not given
# How it was run: as §2
row,SMILES,pIC50
1,CCCn1c(Oc2cccc(OC)c2)nc2nc(C3CCCC3)[nH]c2c1=O,6.37

# Test system: not listed separately
# Test: Metabolic stability in rat liver microsomes assessed as parent compound remaining measured after 30 mins in presence of NADPH
# Format: ADME, microsome
# Conditions: read-out: Stability
row,SMILES,remaining at 0.5 h [%]
1,COc1ccc(CCN(C)CCCC(C#N)(c2ccc(OC)c(OC)c2)C(C)C)cc1OC (stereo unspecified),68
2,C[C@]12CC[C@H]3[C@@H](CCC4=CC(=O)CC[C@@]43C)[C@@H]1CC[C@@H]2O [TESTOSTERONE],2

# Test system: Liver
# Test: Metabolic stability in human liver microsomes assessed as metabolic rate measured after 30 mins in presence of NADPH
# Format: ADME, microsome
# Conditions: 0.5 h
row,SMILES,Drug metabolism [nmol/min/mg]
1,C[C@]12CC[C@H]3[C@@H](CCC4=CC(=O)CC[C@@]43C)[C@@H]1CC[C@@H]2O [TESTOSTERONE],0.05

# Target: T1, Adenosine receptor A1
# Test: Antagonist activity at human adenosine A1 receptor expressed in HEK293 cells assessed as reduction in CPA-mediated inhibition of forskolin-stimulated cAMP level preincubated for 15 mins followed by CPA treatment for 15 mins and subsequent addition of forskolin measured after 30 mins by HTRF assay
# Format: functional, cell-based
# Conditions: not given
row,SMILES,pKi
1,CCCn1c(-c2cccc(C(F)(F)F)c2)nc2nc(C3CCCC3)[nH]c2c1=O,7.92
2,CCCn1c(OC2CCCC2)nc2nc(C3CCCC3)[nH]c2c1=O,7.89

# Test system: not listed separately
# Test: Metabolic stability in human liver microsomes assessed as parent compound remaining measured after 30 mins in presence of NADPH
# Format: ADME, microsome
# Conditions: read-out: Stability
row,SMILES,remaining at 0.5 h [%]
1,COc1ccc(CCN(C)CCCC(C#N)(c2ccc(OC)c(OC)c2)C(C)C)cc1OC (stereo unspecified),78
2,C[C@]12CC[C@H]3[C@@H](CCC4=CC(=O)CC[C@@]43C)[C@@H]1CC[C@@H]2O [TESTOSTERONE],84

# Target: T2, Adenosine receptor A1 (Homo sapiens)
# Test: Displacement of [3H]DPCPX from human adenosine A1 receptor expressed in HEK293 cell membranes at 1 uM after 90 mins relative to control
# Conditions: not given
# How it was run: as §2
row,SMILES,inhibition
1,CCCn1c(-c2cccc(C(F)(F)F)c2)nc2nc(C3CCCC3)[nH]c2c1=O,100%
2,CCCn1c(-c2ccc(C(F)(F)F)cc2)nc2nc(C3CCCC3)[nH]c2c1=O,70%
3,CCCn1c(NCC(=O)O)nc2nc(C3CCCC3)[nH]c2c1=O,72%
4,CCCn1c(NCc2ccc(C(=O)O)cc2)nc2nc(C3CCCC3)[nH]c2c1=O,54%
5,CCCn1c(-c2cccc(C(=O)O)c2)nc2nc(C3CCCC3)[nH]c2c1=O,inactive
6,CCCn1c(NCCO)nc2nc(C3CCCC3)[nH]c2c1=O,36%

# Test system: Liver
# Test: Metabolic stability in rat liver microsomes assessed as metabolic rate measured after 30 mins in presence of NADPH
# Format: ADME, microsome
# Conditions: 0.5 h
row,SMILES,Drug metabolism [nmol/min/mg]
1,C[C@]12CC[C@H]3[C@@H](CCC4=CC(=O)CC[C@@]43C)[C@@H]1CC[C@@H]2O [TESTOSTERONE],> 1.52

# Target: Adenosine receptor A2a (Homo sapiens, UniProt P29274)
# Test: Displacement of [3H]ZM241385 from human adenosine A2A receptor expressed in HEK293 cell membranes at 1 uM after 90 mins relative to control
# Conditions: not given
# How it was run: as §2
# Chain of Adenosine receptor A2a (P29274 whole entry): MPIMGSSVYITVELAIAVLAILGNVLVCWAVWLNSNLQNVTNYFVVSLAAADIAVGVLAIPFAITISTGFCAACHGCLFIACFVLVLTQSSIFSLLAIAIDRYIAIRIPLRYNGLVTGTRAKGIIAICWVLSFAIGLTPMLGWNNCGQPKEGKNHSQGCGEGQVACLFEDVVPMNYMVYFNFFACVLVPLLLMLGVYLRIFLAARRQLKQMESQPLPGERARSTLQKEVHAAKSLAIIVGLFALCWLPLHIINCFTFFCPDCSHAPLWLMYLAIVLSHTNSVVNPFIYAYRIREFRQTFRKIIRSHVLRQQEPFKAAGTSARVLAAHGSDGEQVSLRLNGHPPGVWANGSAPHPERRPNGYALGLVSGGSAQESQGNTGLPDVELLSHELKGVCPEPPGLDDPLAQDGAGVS
row,SMILES,inhibition [%]
1,CCCn1c(Oc2cccc(OC)c2)nc2nc(C3CCCC3)[nH]c2c1=O,36
2,CCCn1c(-c2cccc(C(F)(F)F)c2)nc2nc(C3CCCC3)[nH]c2c1=O,0
3,CCCn1c(-c2ccc(C(F)(F)F)cc2)nc2nc(C3CCCC3)[nH]c2c1=O,0
4,CCCn1c(NCC(=O)O)nc2nc(C3CCCC3)[nH]c2c1=O,0
5,CCCn1c(NCc2ccc(C(=O)O)cc2)nc2nc(C3CCCC3)[nH]c2c1=O,31
6,CCCn1c(OC2CCCC2)nc2nc(C3CCCC3)[nH]c2c1=O,85
7,CCCn1c(Nc2cccc(F)c2)nc2nc(C3CCCC3)[nH]c2c1=O,31
8,CCCn1c(Oc2cccc(O)c2)nc2nc(C3CCCC3)[nH]c2c1=O,81
9,CCCn1c(NCCO)nc2nc(C3CCCC3)[nH]c2c1=O,5

# Test system: Rattus norvegicus
# Test: Diuretic activity in Wistar rat at 0.1 mg/kg, po via gavage measured after 4 hrs
# Format: functional, organism-based
# Conditions: not given
# How it was run: as §1
row,SMILES,Activity
1,CCCn1c(=O)c2nc(C34CC5CC(CC3C5)C4)[nH]c2n(CCC)c1=O,Active

# Target: T5, Adenosine receptor A2b (Homo sapiens) (UniProt P29275)
# T5 sequence (whole entry): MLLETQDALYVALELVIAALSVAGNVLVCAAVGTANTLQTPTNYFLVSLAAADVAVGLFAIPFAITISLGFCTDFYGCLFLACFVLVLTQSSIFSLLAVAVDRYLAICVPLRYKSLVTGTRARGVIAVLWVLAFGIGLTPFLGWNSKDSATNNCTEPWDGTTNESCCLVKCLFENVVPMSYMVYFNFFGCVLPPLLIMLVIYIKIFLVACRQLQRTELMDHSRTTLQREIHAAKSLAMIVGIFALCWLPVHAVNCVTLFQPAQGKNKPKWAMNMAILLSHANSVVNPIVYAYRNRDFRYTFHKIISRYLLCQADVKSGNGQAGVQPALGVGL
# Test: Displacement of [3H]MRS-1754 from human adenosine A2B receptor expressed in HEK293 cell membranes at 1 uM after 90 mins relative to control
# Conditions: not given
# How it was run: as §2
row,SMILES,inhibition [%]
1,CCCn1c(Oc2cccc(OC)c2)nc2nc(C3CCCC3)[nH]c2c1=O,70
2,CCCn1c(-c2cccc(C(F)(F)F)c2)nc2nc(C3CCCC3)[nH]c2c1=O,14
3,CCCn1c(-c2ccc(C(F)(F)F)cc2)nc2nc(C3CCCC3)[nH]c2c1=O,12
4,CCCn1c(NCC(=O)O)nc2nc(C3CCCC3)[nH]c2c1=O,9
5,CCCn1c(NCc2ccc(C(=O)O)cc2)nc2nc(C3CCCC3)[nH]c2c1=O,16
6,CCCn1c(OC2CCCC2)nc2nc(C3CCCC3)[nH]c2c1=O,92
7,CCCn1c(Nc2cccc(F)c2)nc2nc(C3CCCC3)[nH]c2c1=O,16
8,CCCn1c(Oc2cccc(O)c2)nc2nc(C3CCCC3)[nH]c2c1=O,53
9,CCCn1c(NCCO)nc2nc(C3CCCC3)[nH]c2c1=O,31
